Assay results: publication PMC3648642 (Journal of medicinal chemistry, 2013)

Experiments:
TSPO [1] = target: T1, TSPO (Rattus norvegicus, UniProt P16257); experiment: Radioligand displacement of 3H-PK 11195 in C6 glioma cell lysate; format: binding; settings: for decrease in affinity with respect to parent compound: R2 hydrogen replaced with methyl
[2] = Radio-HPLC of radiometabolites in plasma during PET scanning; format: in vivo, rat; settings: 2, 12, 30, 60, 90 min
C6 glioma = format: in vivo, Wistar rats
Procedure, shortened: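 C6 glioma-bearing Wistar rats were given the 18F-labelled test compound (radiochemical purity >99%) and imaged by 90-minute dynamic microPET. Time-activity curves were drawn for tumor, normal brain and plasma across eight representative studies. Plasma radiometabolites were analysed by radio-HPLC at 2, 12, 30, 60 and 90 min. Brains were processed post mortem for staining and immunohistochemistry.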

TSPO [3] = target: T1, TSPO; experiment: Biodistribution and specific binding; format: in vivo, rats
Procedure, shortened: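 Normal rats received an infusion of the 18F-labelled test compound (radiochemical purity >99%, specific activity >4203 Ci/mmol). Tissues were harvested 60 minutes after infusion, and their radioactivity was counted. Values are expressed as percentage of injected dose per gram of tissue (%ID/g).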

[4] = within the first 12 minutes post-administration; cited from earlier work
TSPO [5] = settings: high-affinity TSPO ligand for comparison; cited from earlier work
[6] = bolus of non-radioactive 6b (10 mg/kg) at 30 minutes, 60-minute assay

CCN(CC)C(=O)Cc1c(-c2ccc(OC)cc2)nn2c(C)c(C)c(C)nc12 [Compound 5d]
decrease in affinity with respect to parent compound (TSPO [1]): approximately 10 fold

CCN(CC)C(=O)Cc1c(-c2ccc(OCCF)cc2)nn2c(C)c(C)c(C)nc12 [Compound 6d]
decrease in affinity with respect to parent compound (TSPO [1]): approximately 10 fold

CCc1cc(CC)n2nc(-c3ccc(OCC[18F])cc3)c(CC(=O)N(CC)CC)c2n1 [^18F-6b, 2-(5,7-diethyl-2-(4-(2-[^18F]fluoroethoxy)phenyl)pyrazolo[1,5-a]pyrimidin-3-yl)-N,N-diethylacetamide]
radioactive species detected in plasma [2]: the only radioactive species detected in plasma at all time points
tracer uptake in brain (tumor vs normal brain) (C6 glioma; dynamic PET, 90-minute acquisition): majority of tracer uptake in the brain was localized to the tumor
clearance from plasma (C6 glioma; time-activity curve, 90-minute dynamic acquisition): quickly cleared from the plasma
accumulation in brain, testes, skull, and skeletal muscle (TSPO [3]; 60 minutes after infusion): Very minor accumulation
accumulation in spleen, heart, kidney, and lung (TSPO [3]; 60 minutes after infusion): elevated accumulation
uptake in liver, colon, small bowel, and stomach (TSPO [3]; 60 minutes after infusion): Moderate uptake
radioactivity in whole blood or urine (TSPO [3]; 60 minutes post-administration): very little radio-activity
activity in muscle or liver with displacement (TSPO [3]; [6]): essentially unchanged with displacement
activity in spleen, heart, kidney, and lung with displacement (TSPO [3]; [6]): reduced to background levels
activity in urine with displacement (TSPO [3]; [6]): elevated with displacement

CCc1cc(CC)n2nc(-c3ccc(OCCF)cc3)c(CC(=O)N(CC)CC)c2n1 [Compound 6b, 2-(5,7-diethyl-2-(4-(2-fluoroethoxy)phenyl)pyrazolo[1,5-a]pyrimidin-3-yl)-N,N-diethylacetamide]
enhancement in affinity compared to 6a (DPA-714) (TSPO [1]; TSPO affinity): 36 fold

CCN(CC)C(=O)Cc1c(-c2ccc(OCC[18F])cc2)nn2c(C)cc(C)nc12 [^18F-6a, N,N-diethyl-2-(2-(4-(2-[^18F]fluoroethoxy)phenyl)-5,7-dimethylpyrazolo[1,5-a]pyrimidin-3-yl)acetamide]
metabolism in plasma [4]: up to 30%

COc1ccccc1CN(C(C)=O)c1cnccc1Oc1ccccc1 [PBR28, N-(2-methoxybenzyl)-N-(4-phenoxypyridin-3-yl)acetamide]
Ki (TSPO [5]): 4 nM
